Screening data as filed in PubChem BioAssay.
An excerpt weighted towards active compounds, which were near 1.7% of everything screened.
M5 ag = human M5 muscarinic receptor agonists, primary screen, CHO-K1 cells, Fluo-8 calcium fluorescence. CHO-K1 hM5 cells; 0% DMSO wells, 100% maximal acetylcholine response. activation, % at 3 µM. actives 0.19% (n = 360,000). Muscarinic acetylcholine receptor M5 (Homo sapiens), P08912. AID 624037, 2012;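 active = activation above the run's mean over test compounds plus 3 SD, cut at about 23% in these data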;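 note: signal is peak over basal fluorescence ratio across the kinetic read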
Target sequence (P08912 whole entry, looked up): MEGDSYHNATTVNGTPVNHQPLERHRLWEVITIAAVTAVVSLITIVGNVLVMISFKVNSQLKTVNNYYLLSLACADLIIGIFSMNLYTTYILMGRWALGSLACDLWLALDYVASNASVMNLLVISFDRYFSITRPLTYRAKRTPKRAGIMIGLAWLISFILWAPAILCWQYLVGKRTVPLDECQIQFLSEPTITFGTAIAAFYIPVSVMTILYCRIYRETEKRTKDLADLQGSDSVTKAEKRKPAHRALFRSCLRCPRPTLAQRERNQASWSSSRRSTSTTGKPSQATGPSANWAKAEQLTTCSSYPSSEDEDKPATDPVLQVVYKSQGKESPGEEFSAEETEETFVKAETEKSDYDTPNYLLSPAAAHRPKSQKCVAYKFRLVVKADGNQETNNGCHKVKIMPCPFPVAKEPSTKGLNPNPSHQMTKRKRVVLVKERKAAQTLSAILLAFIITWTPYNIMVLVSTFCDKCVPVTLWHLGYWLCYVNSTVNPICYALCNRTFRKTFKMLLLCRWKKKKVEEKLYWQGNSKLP
M1 ag parental = counter-screen for M1 agonists: effect in parental CHO-K1 cells; Fluo-8 calcium fluorescence; scaled to maximal ATP response, vehicle zero; activation, % at 3 µM; actives 0.48% (n = 360,000); in the data active = activation above about 15%;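 note: untransfected CHO-K1 host cells lacking M1 receptor as counterscreen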
CHO-K1 Ca antag = counter-screen for M1 antagonists: effect in parental CHO-K1 cells. ATP-induced calcium, Fluo-8 fluorescence. inhibition, % at 3 µM. actives 0.6% (n = 360,000). AID 602250;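 active = inhibition above a per-plate cutoff, the plate's mean sample inhibition plus 3 SD, cut at about 24% in these data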
CHO-K1 Ca PAM = nonselective calcium activators in parental CHO-K1 cells, primary screen, counter-screen for M1 PAM project, cell-based, Fluo-8 calcium fluorescence, full deck, 1536-well. AID 602247, 2012. ATP EC20; 0% at ATP EC20, 100% at ATP max. activation, % at 3 µM. actives 0.02% (n = 360,000);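 active = activation above the run cutoff, the mean activation of all test compounds plus 3 SD, cut at about 40% in these data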;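 note: peak over basal fluorescence ratio in a 140 s read after ATP addition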
CHRM5 antagonist = human M5 muscarinic receptor antagonists, primary screen, CHO cells, Fluo-8 calcium fluorescence. CHO-hM5 cells, ACh EC80. inhibition, % at 3 µM. actives 0.59% (n = 360,000);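 active = inhibition above a per-plate cutoff, the mean of that plate's test compounds plus 3 SD, cut at about 27% in these data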
M5 PAM = human M5 muscarinic receptor positive allosteric modulators, primary screen, CHO-K1 cells, Fluo-8 calcium fluorescence. activation, % at 3 µM. CHO-K1 hM5, ACh EC20 PAM; 0% = ACh EC20, 100% = ACh EC100. actives 0.3% (n = 360,000);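 active = activation above the run cutoff, the mean activation of all test compounds plus 3 SD, cut at about 18% in these data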
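System – CHO-K1 hM5 cells · Compound – 3 µM, single dose · Incubation – compound preincubation 140 s before EC20 acetylcholine addition · Technique – Fluo-8 calcium fluorescence · Measure – Max/basal fluorescence ratio as % of EC20–EC100 ACh window · Benchmarks – low control EC20 acetylcholine (0%), high control EC100 acetylcholine (100%) · Replication – singlicate, one well per test compound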
Each line names hits and unclear results; the compound was inactive in the other large screens.

COc1cc(NC(=O)C2(C)CCCN2C)cc(OC)c1OC (stereo unspecified)	CHO-K1 Ca antag 28
O=C(NCC1CCCO1)C(C(=O)c1ccc(F)cc1)n1ccccc1=O (stereo unspecified)	CHO-K1 Ca antag 31
Cn1ccc2c(-c3cncc4ccccc34)cc3c(c21)C1CCC3C1 (stereo unspecified)	none
CCN(CC)CCn1c(NCc2ccco2)nc2ccccc21	none
CC(C)(C#CC(O)(c1ccccc1)c1ccccc1)N1CCCC1	CHRM5 antagonist 69
Cc1nnc(SCC(=O)c2cc(C)n(-c3ccc4c(c3)OCO4)c2C)s1	CHRM5 antagonist 27
CCOC(=O)c1csc(-c2snnc2C)n1	M1 ag parental 16.7
Nc1nc2ccccc2cc1C(=O)NCCCCc1ccccc1	CHRM5 antagonist 28
Cc1ccc(C)c(C(C)NC(=S)NCc2ccc(F)cc2)c1 (stereo unspecified)	M1 ag parental 17
CCOC(=O)c1nnc(-c2ccc(C)cc2)nc1Sc1cccc(Cl)c1	none
CC(=O)Nc1ccc(OCC(O)CN2C(C)CCCC2C)cc1 (stereo unspecified)	CHO-K1 Ca antag 32
CC1CCN(S(=O)(=O)c2ccc(NC(=O)Cc3ccc(S(=O)(=O)N4CCOCC4)s3)cc2)CC1	none
COc1ccc(CC(NC(C)=O)C(=O)NC2CCN(S(=O)(=O)c3ccc(NC(C)=O)cc3)CC2)cc1 (stereo unspecified)	none
COc1cc2c(cc1OC)CN(C(=S)Nc1ccccc1Cl)CC2	M1 ag parental 17
COC(=O)C1=C(C)N(Cc2ccccc2)C(=NCC(C)C)N[C@H]1c1cccc(C(F)(F)F)c1	none
COc1ccc(/C=C2\SC(=S)NC2=O)cc1OS(=O)(=O)c1ccc(NC(C)=O)cc1	none
O=C(NC(NC(=S)Nc1ccc(Cl)c(Cl)c1)C(Cl)(Cl)Cl)c1ccco1 (stereo unspecified)	CHO-K1 Ca antag 29.0
Cc1ccc(S(=O)(=O)NN2C(=O)/C(=C/c3cccnc3)SC2=S)cc1	none
CCN(CC)c1cc2c(c3c1ccn3C)C1CCC2C1 (stereo unspecified)	CHO-K1 Ca antag 25
CCN(CC)S(=O)(=O)c1ccc(C(=O)Nc2ccc(Cc3ccncc3)cc2)cc1	M1 ag parental 15.4
COC(=O)c1cc(S(=O)(=O)N2CCN(c3ccc([N+](=O)[O-])cc3)CC2)c[nH]1	none
COCCNc1nc(NCc2ccccc2)c2cnn(C)c2n1	none
CC(=O)Nc1ccc(S(=O)(=O)Nc2ccc(Cc3ccncc3)cc2)cc1	none
COc1ccc(CNc2ncnc3c2[nH]c2cc(OC)c(OC)cc23)cc1	none
N#Cc1cnn(-c2ccc(F)cc2)c1N	M5 PAM 19
CCC(=O)N/N=C/c1ccc(-c2ccc([N+](=O)[O-])cc2)o1	none
Cc1cc(C)cc(NC(=O)c2nnn(Cc3cc(C)ccc3C)c2N)c1	M5 ag 28
CCOc1cc(CNCc2cc(OC)cc(OC)c2)ccc1OC	none
OC1(CC#CCN2CCCCC2)c2ccccc2-c2ccccc21	none
CC[n+]1c(/C=C/c2cc([N+](=O)[O-])ccc2O)ccc2ccccc21	CHO-K1 Ca antag 24
CCC1=NN(C(=O)COc2ccccc2)C(O)(c2ccc(Br)cc2)C1 (stereo unspecified)	M1 ag parental 22
COc1cccc(CN2CCC2(C)C(=O)Nc2cccc3cccnc23)c1F (stereo unspecified)	none
O=C(c1cc2ccccc2cc1O)N1CCN(c2ccccc2O)CC1	none
c1ccc(CNc2nc(Oc3ccncc3)c3sccc3n2)cc1	none
COc1ccc(S(=O)(=O)c2nnn(-c3cccc(Cl)c3)c2N)cc1	CHO-K1 Ca antag 25
CCS(=O)(=O)C1=NSC2=NC(=O)/C(=C\c3ccc(OS(=O)(=O)c4ccccc4)c(OC)c3)C(=N)N21	M5 PAM 29
COc1cccc(OC)c1C(=O)Nn1c(-c2cccs2)nc2ccccc2c1=O	none
CN1/C(=C\C(=O)COC(=O)Cn2nnc(-c3ccccc3)n2)C(C)(C)c2ccccc21	CHO-K1 Ca antag 24
Cc1ccc(Nc2nc3nonc3[nH]c2=O)cc1Cl	CHO-K1 Ca antag 29.6
COc1cc(C(=O)Nc2ccc([N+](=O)[O-])cn2)cc(OC)c1OC	none
COc1ccc(C(=O)NCCSCc2ccccc2C)cc1	CHO-K1 Ca antag 30
O=C(Nc1cccc(C(=O)Nc2ccc(Br)cc2)c1)c1ccccc1	CHRM5 antagonist 31
CC(=O)N1CCc2cc(Br)cc(S(=O)(=O)N3CCCCCC3)c21	none
CCC(Sc1ccccc1C(=O)O)C(=O)O (stereo unspecified)	none
CC(=O)NNC(=S)NC(=O)C(c1ccccc1)c1ccccc1	none
Cc1ccc(S(=O)(=O)N2CCOC2CNC(=O)C(=O)NCc2cccnc2)cc1 (stereo unspecified)	CHO-K1 Ca antag 36
Cc1ccccc1NS(=O)(=O)c1cc2c3c(c1)CC(=O)N3CCC2	M1 ag parental 17.1
CC1(C(=O)Nc2cccc3cccnc23)CCN1Cc1csc2ccccc12 (stereo unspecified)	CHO-K1 Ca PAM 51
CCOC(=O)NC(=O)/C(C#N)=C\Nc1sccc1C(=O)OC	M1 ag parental 18.1
CC(=O)OCCNC(=O)c1cccnc1	none
CN(C)/C=C/C(=O)c1ccc(Oc2ncccn2)cc1	none
Cc1occc1C(=O)NNS(=O)(=O)c1ccc([N+](=O)[O-])cc1	none
CC(=O)N1c2ccc(S(=O)(=O)N3CCC(C(=O)NC4CCC(C)CC4)CC3)cc2CC1C (stereo unspecified)	none
Cn1c(SCC(=O)N2CCOCC2)nc(O)cc1=O	none
CCOc1ccc(NC(=O)CCN2CCN(S(=O)(=O)c3cc(Cl)ccc3OC)CC2)cc1	CHO-K1 Ca PAM 41
